Only some compounds are listed: those with a hit (about 12% of all), similar ones and a draw of the others.
L major viab – Leishmania major promastigote growth inhibition | Leishmania major promastigotes, resazurin fluorescence viability | inhibition, % at 10 µM | 200,000 tested, 9% active | AID 1063;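 note: promastigotes grown with compound for 44 hours at 28 °C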
CHOP inhibitor – CHOP inhibition in unfolded protein response. 220,000 tested, 3.8% active. CHO-K1 CHOP-promoter luciferase, tunicamycin-induced, 15-18 h. inhibition, % at 10 µM;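 active = compounds that reduced the stress-induced luciferase reporter signal by more than about 70% of percent inhibition, limit read from the data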
PKD1 inh – inhibitors of human PKD1 kinase; Q15139; PKD1 kinase fluorescence polarization assay; inhibition, % (test concentration not listed); 200,000 tested, 0.056% active
Wee1 degr inh – inhibitors of human Wee1 degradation; reporter increase, % at 5 µM; HeLa Luc-Wee1K328M stability, luciferase luminescence; 100% = proteasome inhibitor MG132 effect; AID 1321; 220,000 tested, 1.2% active;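 active = activation above the mean of all tested compounds plus 3 SD, set per screening run, cut at about 8.8% in these data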;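 note: cells exposed to compound for 20 h before luminescence read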
Arbovirus inh – arbovirus infection inhibition; 200,000 tested, 0.37% active; inhibition, % at 10 µM; arbovirus infection cell-based antiviral screen; in the data active = inhibition above about 30%
Rad51 HR inh – Rad51 (human) homologous recombination inhibition; 200,000 tested, 0.085% active; inhibition, % at 10 µM; Q06609; hRad51 DNA strand exchange, fluorescence dequenching;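 active = inhibition above 40% at the single screening dose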
Target sequence (Q06609 whole entry, looked up): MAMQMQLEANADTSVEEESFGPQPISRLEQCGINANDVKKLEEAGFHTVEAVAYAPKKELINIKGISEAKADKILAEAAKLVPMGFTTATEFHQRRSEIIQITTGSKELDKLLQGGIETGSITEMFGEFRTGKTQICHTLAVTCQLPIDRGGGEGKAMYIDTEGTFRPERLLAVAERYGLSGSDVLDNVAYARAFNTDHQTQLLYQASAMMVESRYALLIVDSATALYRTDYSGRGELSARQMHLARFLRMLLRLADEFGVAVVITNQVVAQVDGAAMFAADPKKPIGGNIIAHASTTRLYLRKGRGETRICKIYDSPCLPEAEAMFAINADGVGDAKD
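Material: Human Rad51 nucleoprotein filaments preassembled on unlabelled ssDNA | Also added: Labelled 47-mer dsDNA for strand exchange | Dosing: Single dose, 10 µM final compound | Schedule: 30-min compound preincubation and 15-min exchange, both room temperature | Technique: Fluorescence dequenching at 485/520 nm | Measure: Percent inhibition relative to plate controls and blanks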
Of the large screens only hits and unclear results are named; the others gave an inactive call. Cut-off read from the data, not from the text of the source, unless noted: active = inhibition above about 50%; inactive = the rest.

CCc1cc(C(=O)NNC(=S)NCC2CCCO2)cs1 (stereo unspecified)	none
CCCCCCCC(=O)N/N=C/c1ccc([N+](=O)[O-])o1	L major viab 91
CCOC(=O)N/N=C/c1c(F)c(F)c(F)c(F)c1F	L major viab 65
CN=c1scc(-c2c[nH]c3ccccc23)n1C	Wee1 degr inh 12
CCN(CC)C(C)C#CCC(c1ccccc1)c1ccccc1 (stereo unspecified)	none (no result: L major viab, PKD1 inh, Arbovirus inh, Rad51 HR inh)
COc1cc(/C=C2/NC(=O)NC2=O)cc(Br)c1OCc1ccccc1	CHOP inhibitor 94.4
CCC(CC)C(=O)c1c[nH]c(C(=O)N2CCN(c3ccccc3F)CC2)c1	none
Cc1cc(Cl)c(OCCCn2ccnc2)c(Br)c1	none (no result: Rad51 HR inh)
COC(=O)c1cccc(Nc2ncnc3ccc(C)cc23)c1	L major viab 51
CC(C)(C)C(O)(CC#CCN1CCCC1)c1ccccc1 (stereo unspecified)	L major viab 69.2
CCOC(=O)COc1ccc2ccccc2c1/C=C/[N+](=O)[O-]	L major viab 90, CHOP inhibitor 109
CCCCC(=O)NC1(C(F)(F)F)NC(=O)N(Cc2ccccc2)C1=O (stereo unspecified)	none
COc1ccc(NC(=S)N2CCC(N(C)CC3CCCO3)CC2)cc1Cl (stereo unspecified)	L major viab 95.3
CNC(=O)CN(c1cc([N+](=O)[O-])ccc1OC)S(C)(=O)=O	none
COc1ccccc1-c1cc2nc(C)c(CCC(=O)NCc3ccc(F)cc3)c(C)n2n1	none (no result: L major viab, PKD1 inh, Arbovirus inh)
CNc1nc(-c2c[nH]c3ccccc23)cs1	none
O=C(C1=C[C@H](c2ccc3c(c2)OCO3)C[C@H](OCCCCO)O1)N1CCN(Cc2ccc3c(c2)OCO3)CC1	L major viab 51
CC(C)CCN(C(=S)Nc1cccc(F)c1)C1CCN(C(C)C)CC1	none (no result: Rad51 HR inh)
CC1(C)CC(=O)C(N=Nc2ccc(S(=O)(=O)N3CCOCC3)cc2)=C(O)C1	none (no result: L major viab, PKD1 inh, Arbovirus inh, Rad51 HR inh)
O=C1CSC(c2ccccc2)N1CC12CC3CC(CC(O)(C3)C1)C2 (stereo unspecified)	Wee1 degr inh 13
CCOC(=O)c1c(NC(=O)C2=C(C)NC(=S)NC2c2ccc(F)cc2)sc(C)c1C (stereo unspecified)	L major viab 82
CCCOC(=O)c1ccc(Cl)c(NC(=O)c2cccnc2)c1	none
O=C(CCNC(=O)Cn1ccc2ccccc2c1=O)NCCc1ccc(Cl)cc1	L major viab 55
CCc1cccc(C)c1NC(=S)N(CCOC)C(C)c1ccco1 (stereo unspecified)	none (no result: L major viab, PKD1 inh, Arbovirus inh)
CCOc1cc(CNCC2CCCN2CC)cc(Cl)c1OC (stereo unspecified)	none
COc1ccc(-c2c(C(C)=O)c(C)nc3sc4c(=N)n(N)cnc4c23)cc1	L major viab 62
CCCCNC(=S)N(C)/N=C/c1c(F)cccc1F	none
CCOC(=O)/C=C1\SCC(=O)N1CC(=O)NC(C)c1ccccc1 (stereo unspecified)	none
O=C(O)CCC(=O)N1CCCC1	Wee1 degr inh 9.9
CCC(C)(C)n1nnnc1C(c1cc2ccc(C)cc2[nH]c1=O)N(Cc1cccnc1)Cc1ccco1 (stereo unspecified)	L major viab 83
Cc1ccc2nc(N3CCN(c4cccc(C)c4C)CC3)c3nnnn3c2c1	Wee1 degr inh 10
Cc1ccc(NS(=O)(=O)c2cc(C(=O)N3CCN(C)CC3)ccc2C)cc1C	Wee1 degr inh 8.9
COc1ccc(N2CCN(C(CNC(=O)c3ccc4c(c3)OCO4)c3ccco3)CC2)cc1 (stereo unspecified)	none
COc1ccc(/C=N/NC(=O)c2cccc(NC(C)=O)c2)c(C(=O)O)c1OC	none
Cc1cccc(C)c1NC(=O)CN(C)C(=O)C(c1ccccc1)c1ccccc1	L major viab 86
O=c1c2c3c(sc2nc2n1CCCCC2)C(O)CCC3 (stereo unspecified)	none
CC1(C)CC(=O)C([N+](=O)[O-])=C(NCCCC(=O)O)C1	none (no result: Rad51 HR inh)
Clc1ccc(SCCCN2CCCCC2)cc1	none (no result: L major viab, PKD1 inh, Arbovirus inh)
Cc1ccc2[nH]c(=O)c(CN(Cc3ccc4c(c3)OCO4)Cc3nnnn3C3CCCC3)cc2c1	L major viab 63.7, CHOP inhibitor 72.3 (no result: Rad51 HR inh)
O=C(Nc1ccc(Cl)cc1C(=O)N1CCOCC1)c1cccc([N+](=O)[O-])c1	none (no result: Rad51 HR inh)
CCCN1CCN(C(=S)Nc2ccc3nc(N4CCN(CC)CC4)cc(C)c3c2)CC1	none
CC(=O)Nc1ccc(OS(=O)(=O)c2c(C)cc(C)cc2C)cc1	L major viab 80
O=C(COC(=O)/C=C/c1ccccc1[N+](=O)[O-])NCC(F)(F)F	none
CC1CCCCC1NC(=O)/C(C#N)=C/c1ccc(OCC(N)=O)cc1 (stereo unspecified)	L major viab 64
COc1ccc(S(=O)(=O)N(C)C)cc1NCC(=O)Nc1ccc(Br)cc1F	L major viab 57.0
CCN1C(=O)/C(=C/c2ccc(OC)c(OC)c2)N=C1SCC(=O)NCc1ccco1	none
CCCCCC(=O)Nc1cccc(C2=NOC3(C2)C[C@@H](C(N)=O)N(C(=O)c2ccc(Cl)cc2)C3)c1 (stereo partly specified)	none (no result: L major viab, PKD1 inh, Wee1 degr inh, Arbovirus inh)
CC1CC1c1ccc(/C=C(\C#N)C(=O)Nc2cccc(Cl)c2Cl)o1 (stereo unspecified)	none
Cc1cccc(NC(=O)c2nc[nH]c2C(=O)N[C@@H](Cc2ccccc2)C(=O)OC(C)(C)C)c1	CHOP inhibitor 74 (no result: L major viab, PKD1 inh, Wee1 degr inh, Arbovirus inh)
c1ccc(CC2CCN(C(c3cccs3)c3nnnn3C3CCCC3)CC2)cc1 (stereo unspecified)	L major viab 64
O=C1c2cccc3cccc(c23)C(=O)N1CCN1CCN(C(=S)Nc2ccccc2)CC1	L major viab 95 (no result: Rad51 HR inh)
CCOC(=O)c1ccccc1NC(=S)N1CCC(C)CC1	none
O=C(O)c1ccccc1-n1c(-c2ccccc2)cc2c1CCCC2=O	none (no result: Rad51 HR inh)
COc1ccc(C2CC(c3ccccc3)=NN2C(=O)COC(=O)c2nc3nccc(C)n3n2)cc1 (stereo unspecified)	none
COc1ccccc1C(=O)NNC(=O)c1sccc1-n1cccc1	none
O=C(Nc1ccc2c(c1)CCC2)c1cc(=O)[nH]c2ccccc12	none (no result: L major viab, PKD1 inh, Arbovirus inh)
Cc1cc(C(=O)Cn2ncc(Cl)c(Cl)c2=O)c(C)n1CC(F)(F)F	L major viab 63
O=C(NCCCN1CCCCCC1)c1ccc2c(Cl)c3c(nc2c1)CCCC3	L major viab 73
COc1ccc(C(c2nnnn2C2CCCC2)N2CCN(C3CCCC3)CC2)cc1OC (stereo unspecified)	L major viab 83
CCCCOc1ccc(C(O)(CCC)CCN2CCOCC2)cc1 (stereo unspecified)	none (no result: Rad51 HR inh)
O=C(CSc1nnc(CNc2ccc(F)cc2)o1)N1c2ccccc2Sc2ccccc21	L major viab 65
COc1ccc(-n2c3c(cc(C(=O)NCc4ccco4)c2=O)C(=O)CC(C)(C)C3)cc1	L major viab 55
O=C(c1cccs1)[C@@H]1[C@@H]2C(=O)N(Cc3ccc4c(c3)OCO4)C(=O)[C@@H]2C2c3ccccc3C=CN21 (stereo partly specified)	L major viab 88 (no result: Rad51 HR inh)
CC(C)c1cc(NCC2CCCO2)n2c(nc3ccccc32)c1C#N (stereo unspecified)	L major viab 57
O=C(NCc1cccnc1)/C(=C/c1ccc(-c2ccc(Cl)cc2)o1)S(=O)(=O)c1ccccc1	L major viab 101, CHOP inhibitor 104
O=S(=O)(NCC(c1cccnc1)N1CCN(c2ccc(F)cc2)CC1)c1cccs1 (stereo unspecified)	L major viab 87
COc1ccc(OC)c(S(=O)(=O)N2CCC(C(=O)NCc3ccccc3)CC2)c1	none
COc1ccc(/C=C2/N=C3CCCCCN3C2=O)cc1	none
Oc1c(Br)cc(Br)cc1C=Nc1ccc2c(c1)OCO2	none
FC(F)(F)c1cccc(NC(=S)NCc2ccc(Cl)cc2)c1	CHOP inhibitor 95
O=[N+]([O-])c1ccccc1N/N=C1\CC2CC=CC12 (stereo unspecified)	none
N#CCSc1nc2c(cc1C#N)CCCC2	none
CC(=O)Nc1nc2c(s1)C(=O)NCCC2	none
CC(=O)n1cc([C@H]2C=C(C(N)=O)O[C@@H](OCc3ccc(CO)cc3)C2)c2ccccc21	none (no result: L major viab, CHOP inhibitor, PKD1 inh, Wee1 degr inh, Arbovirus inh)

Screens from PubChem BioAssay.
